This passage reports inhibition and IC50 results from ChEMBL document CHEMBL1817562, “Docking and SAR studies of D- and L-isofagomine isomers as human β-glucocerebrosidase inhibitors” (Bioorg Med Chem, 2011).

One test has as its system Coffea. Description: Inhibition of coffee beans alpha-galactosidase assessed as production of p-nitrophenol at 1000 uM by spectrophotometry. The essentials: (§1)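 p-Nitrophenyl glycoside matched to each enzyme, 2 mM, with enzyme at that enzyme's optimum pH: Penicillium decumbens α-L-rhamnosidase pH 4.0, bovine liver β-galactosidase pH 6.8, coffee bean α-galactosidase pH 6.5, jack bean α-mannosidase pH 4.5, snail β-mannosidase pH 4.5. Stopped with 400 mM Na2CO3; released p-nitrophenol read at 400 nm.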

The target in test [1] is T1, Beta-galactosidase (Bos taurus) (UniProt Q58D55).
T1 sequence (whole entry): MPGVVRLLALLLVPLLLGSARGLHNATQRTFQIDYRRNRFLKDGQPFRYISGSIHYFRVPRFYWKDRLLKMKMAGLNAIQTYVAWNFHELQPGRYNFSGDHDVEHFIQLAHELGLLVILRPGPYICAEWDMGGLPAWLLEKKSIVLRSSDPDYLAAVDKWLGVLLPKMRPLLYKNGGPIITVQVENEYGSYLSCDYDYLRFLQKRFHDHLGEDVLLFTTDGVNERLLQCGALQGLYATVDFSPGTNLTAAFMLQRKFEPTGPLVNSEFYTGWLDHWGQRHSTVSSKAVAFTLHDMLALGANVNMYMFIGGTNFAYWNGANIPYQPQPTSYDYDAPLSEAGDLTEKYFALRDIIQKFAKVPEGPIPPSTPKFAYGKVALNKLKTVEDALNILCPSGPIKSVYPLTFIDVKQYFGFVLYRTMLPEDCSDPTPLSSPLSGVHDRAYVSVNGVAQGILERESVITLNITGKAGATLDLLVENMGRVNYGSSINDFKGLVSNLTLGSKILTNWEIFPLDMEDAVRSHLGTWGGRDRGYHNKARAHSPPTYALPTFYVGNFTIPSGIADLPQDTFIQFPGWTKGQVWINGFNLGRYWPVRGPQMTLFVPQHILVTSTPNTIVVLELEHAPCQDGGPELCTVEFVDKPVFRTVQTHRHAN
Description: Inhibition of bovine liver beta-galactosidase assessed as production of p-nitrophenol at 1000 uM by spectrophotometry. Put shortly:
as §1

Test [2] addresses Lactase/phlorizin hydrolase (Rattus norvegicus, UniProt Q02401). The test can be described thus: Inhibition of rat intestinal lactase assessed as production of p-nitrophenol by spectrophotometry.
The next test relates to Canavalia ensiformis. Description: Inhibition of jack beans alpha-mannosidase assessed as production of p-nitrophenol at 1000 uM by spectrophotometry. The essentials:
as §1

For the next test, the system named is Helix pomatia. Description: Inhibition of snail beta-mannosidase assessed as production of p-nitrophenol at 1000 uM by spectrophotometry. Put shortly:
as §1

Another test has as its system Penicillium decumbens. Description: Inhibition of Penicillium decumbens alpha-L-rhamnosidase assessed as production of p-nitrophenol at 1000 uM by spectrophotometry. The essentials: as §1
A short description of test [3]: Inhibition of rat intestinal cellobiase assessed as production of p-nitrophenol by spectrophotometry.
The subject of another test is Oryza sativa. The conditions noted are these: 1000 uM.
The species entered for test [4] is Rattus norvegicus. The conditions noted are these: 1000 uM.
Test [5] concerns the target Sucrase-isomaltase, intestinal (Rattus norvegicus) (UniProt P23739). The conditions noted are these: 1000 uM.
For test [6] the target is unchanged. The conditions noted are these: 1000 uM. The source holds these as a separate data set.
The subject of the next test is Prunus dulcis. The conditions noted are these: 1000 uM.
The target in test [7] is T2, Lysosomal acid glucosylceramidase (Homo sapiens) (UniProt P04062).
T2 sequence (whole entry): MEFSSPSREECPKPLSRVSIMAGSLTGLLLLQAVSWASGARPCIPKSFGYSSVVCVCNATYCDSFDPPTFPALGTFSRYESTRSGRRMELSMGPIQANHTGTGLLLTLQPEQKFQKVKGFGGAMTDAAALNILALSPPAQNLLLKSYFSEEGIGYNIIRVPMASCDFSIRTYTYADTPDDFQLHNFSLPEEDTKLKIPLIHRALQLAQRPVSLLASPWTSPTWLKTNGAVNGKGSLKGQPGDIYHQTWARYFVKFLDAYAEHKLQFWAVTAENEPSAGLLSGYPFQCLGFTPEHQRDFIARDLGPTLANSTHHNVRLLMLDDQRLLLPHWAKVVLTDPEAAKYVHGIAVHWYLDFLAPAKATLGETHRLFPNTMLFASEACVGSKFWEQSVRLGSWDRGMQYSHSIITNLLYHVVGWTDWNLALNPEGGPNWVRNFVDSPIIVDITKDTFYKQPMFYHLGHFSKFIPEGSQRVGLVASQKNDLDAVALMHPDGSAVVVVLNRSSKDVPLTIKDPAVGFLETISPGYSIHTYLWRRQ
The conditions noted are these: 1000 uM.

Test [8] deals with T3, Tissue alpha-L-fucosidase (Bos taurus) (UniProt Q2KIM0).
T3 sequence (whole entry): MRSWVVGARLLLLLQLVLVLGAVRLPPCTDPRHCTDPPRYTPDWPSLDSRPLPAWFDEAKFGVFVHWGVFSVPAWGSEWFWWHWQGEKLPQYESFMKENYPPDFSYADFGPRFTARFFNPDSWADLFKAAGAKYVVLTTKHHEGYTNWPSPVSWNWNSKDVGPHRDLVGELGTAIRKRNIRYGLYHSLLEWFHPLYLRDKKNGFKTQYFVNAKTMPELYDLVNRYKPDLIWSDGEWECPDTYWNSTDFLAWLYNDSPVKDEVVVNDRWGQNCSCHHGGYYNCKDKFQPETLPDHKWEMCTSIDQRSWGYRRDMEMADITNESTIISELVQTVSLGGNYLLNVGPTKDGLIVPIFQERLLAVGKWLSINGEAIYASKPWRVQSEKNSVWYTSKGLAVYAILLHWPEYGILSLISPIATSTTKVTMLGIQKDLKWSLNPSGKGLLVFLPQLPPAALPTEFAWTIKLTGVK
The conditions noted are these: 1000 uM.

Test [9] concerns the target T4, Glucosylceramidase (Bos taurus) (UniProt Q2KHZ8).
T4 sequence (whole entry): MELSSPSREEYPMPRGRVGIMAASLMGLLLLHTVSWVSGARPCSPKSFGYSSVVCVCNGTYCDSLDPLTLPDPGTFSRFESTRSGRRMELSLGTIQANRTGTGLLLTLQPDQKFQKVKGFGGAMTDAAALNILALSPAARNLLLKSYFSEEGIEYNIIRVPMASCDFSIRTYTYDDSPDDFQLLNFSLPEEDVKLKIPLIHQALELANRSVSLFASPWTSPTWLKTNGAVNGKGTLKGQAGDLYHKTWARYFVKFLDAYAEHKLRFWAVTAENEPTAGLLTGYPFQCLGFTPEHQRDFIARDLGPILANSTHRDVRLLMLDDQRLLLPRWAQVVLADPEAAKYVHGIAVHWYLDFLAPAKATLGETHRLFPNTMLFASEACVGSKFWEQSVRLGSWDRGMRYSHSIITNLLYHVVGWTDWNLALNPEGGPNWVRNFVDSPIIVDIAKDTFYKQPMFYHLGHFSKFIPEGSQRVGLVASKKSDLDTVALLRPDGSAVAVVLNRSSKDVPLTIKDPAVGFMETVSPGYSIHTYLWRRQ
Description: Inhibition of bovine liver beta-glucosidase assessed as production of p-nitrophenol using p-nitrophenyl glycoside as substrate at 1000 uM by spectrophotometry.

Test [10] is described as follows: Inhibition of rice alpha-glucosidase assessed as production of D-glucose using maltose as substrate after 10 to 30 mins by spectrophotometry. On the set-up: species or system Oryza sativa. The essentials:
(§2)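 Enzymes were rice α-glucosidase at pH 5.0 and rat small-intestine brush border membranes (Kessler method) at pH 5.8. Each reaction contained 25 mM maltose and enzyme and was incubated 10–30 min at 37 °C. Reactions were stopped by heating at 100 °C for 3 min, then centrifuged. Released D-glucose was measured with a glucose test reagent by absorbance at 505 nm.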

Test [11] is described as follows: Inhibition of almond beta-glucosidase assessed as production of p-nitrophenol using p-nitrophenyl glycoside as substrate by spectrophotometry.
Test [12] is filed under the species Rattus norvegicus. Description: Inhibition of rat intestinal cellobiase assessed as production of p-nitrophenol at 1000 uM by spectrophotometry.
Test [13] deals with Lactase/phlorizin hydrolase (Rattus norvegicus) (UniProt Q02401). The conditions noted are these: 1000 uM.
A short description of test [14]: Inhibition of rat intestinal maltase assessed as production of D-glucose using maltose as substrate after 10 to 30 mins by spectrophotometry. Put shortly: as §2

SMILES strings stand for the structures.

Usually inhibition stands for the percentage by which the read-out fell short of the control. One may read the IC50 as the concentration that gives 50% inhibition.

Sucrase-isomaltase, intestinal (Rattus norvegicus), sequence (P23739 1-1013 limits assumed): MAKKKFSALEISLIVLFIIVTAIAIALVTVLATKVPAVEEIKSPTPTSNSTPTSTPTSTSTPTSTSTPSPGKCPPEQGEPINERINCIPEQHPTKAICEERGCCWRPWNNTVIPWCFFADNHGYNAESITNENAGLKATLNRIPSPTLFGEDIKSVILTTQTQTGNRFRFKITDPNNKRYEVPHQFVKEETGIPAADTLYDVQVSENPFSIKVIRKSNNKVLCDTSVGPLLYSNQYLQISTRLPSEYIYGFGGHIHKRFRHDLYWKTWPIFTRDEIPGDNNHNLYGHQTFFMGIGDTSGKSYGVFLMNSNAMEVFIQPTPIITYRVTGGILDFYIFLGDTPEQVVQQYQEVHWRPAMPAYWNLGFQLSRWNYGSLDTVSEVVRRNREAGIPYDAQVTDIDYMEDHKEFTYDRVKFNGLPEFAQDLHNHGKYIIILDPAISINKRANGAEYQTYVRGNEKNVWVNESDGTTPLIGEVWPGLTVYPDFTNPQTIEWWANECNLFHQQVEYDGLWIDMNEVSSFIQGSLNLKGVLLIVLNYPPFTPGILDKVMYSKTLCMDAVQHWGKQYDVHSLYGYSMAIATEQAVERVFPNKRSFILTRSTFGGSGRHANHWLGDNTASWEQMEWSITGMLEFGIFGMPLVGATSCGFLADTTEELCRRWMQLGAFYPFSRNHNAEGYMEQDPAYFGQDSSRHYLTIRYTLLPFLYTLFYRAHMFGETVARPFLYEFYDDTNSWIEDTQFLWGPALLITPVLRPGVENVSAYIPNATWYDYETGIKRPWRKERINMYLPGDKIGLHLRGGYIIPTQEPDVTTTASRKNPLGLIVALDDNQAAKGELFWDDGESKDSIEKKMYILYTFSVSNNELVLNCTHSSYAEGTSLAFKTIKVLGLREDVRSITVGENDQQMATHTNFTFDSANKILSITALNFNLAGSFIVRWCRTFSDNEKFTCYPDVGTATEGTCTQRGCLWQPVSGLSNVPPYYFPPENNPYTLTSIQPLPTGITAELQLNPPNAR
Sucrase-isomaltase, intestinal (Rattus norvegicus), sequence (P23739 1014-1841 limits assumed): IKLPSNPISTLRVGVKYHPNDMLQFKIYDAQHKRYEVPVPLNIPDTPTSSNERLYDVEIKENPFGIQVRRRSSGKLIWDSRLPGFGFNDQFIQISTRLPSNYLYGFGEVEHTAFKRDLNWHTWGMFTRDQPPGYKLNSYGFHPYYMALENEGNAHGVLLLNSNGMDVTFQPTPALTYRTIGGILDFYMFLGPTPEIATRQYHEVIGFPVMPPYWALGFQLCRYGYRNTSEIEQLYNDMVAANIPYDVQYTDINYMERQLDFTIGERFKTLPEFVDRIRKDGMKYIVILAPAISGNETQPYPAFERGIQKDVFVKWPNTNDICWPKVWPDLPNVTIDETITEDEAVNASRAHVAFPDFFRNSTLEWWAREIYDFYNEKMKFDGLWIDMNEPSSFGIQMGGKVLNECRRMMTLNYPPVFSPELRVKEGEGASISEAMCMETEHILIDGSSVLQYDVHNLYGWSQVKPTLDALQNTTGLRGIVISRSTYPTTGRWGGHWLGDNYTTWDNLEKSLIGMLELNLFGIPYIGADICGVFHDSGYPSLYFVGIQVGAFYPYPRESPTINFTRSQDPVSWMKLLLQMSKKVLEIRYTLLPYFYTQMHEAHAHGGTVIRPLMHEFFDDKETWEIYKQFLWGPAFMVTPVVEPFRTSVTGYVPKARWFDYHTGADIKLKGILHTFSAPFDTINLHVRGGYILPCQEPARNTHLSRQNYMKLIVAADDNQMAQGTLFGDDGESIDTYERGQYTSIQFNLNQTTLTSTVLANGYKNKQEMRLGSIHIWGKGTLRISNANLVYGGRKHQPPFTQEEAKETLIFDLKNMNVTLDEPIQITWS
Lactase/phlorizin hydrolase, sequence (Q02401 868-1928 limits assumed): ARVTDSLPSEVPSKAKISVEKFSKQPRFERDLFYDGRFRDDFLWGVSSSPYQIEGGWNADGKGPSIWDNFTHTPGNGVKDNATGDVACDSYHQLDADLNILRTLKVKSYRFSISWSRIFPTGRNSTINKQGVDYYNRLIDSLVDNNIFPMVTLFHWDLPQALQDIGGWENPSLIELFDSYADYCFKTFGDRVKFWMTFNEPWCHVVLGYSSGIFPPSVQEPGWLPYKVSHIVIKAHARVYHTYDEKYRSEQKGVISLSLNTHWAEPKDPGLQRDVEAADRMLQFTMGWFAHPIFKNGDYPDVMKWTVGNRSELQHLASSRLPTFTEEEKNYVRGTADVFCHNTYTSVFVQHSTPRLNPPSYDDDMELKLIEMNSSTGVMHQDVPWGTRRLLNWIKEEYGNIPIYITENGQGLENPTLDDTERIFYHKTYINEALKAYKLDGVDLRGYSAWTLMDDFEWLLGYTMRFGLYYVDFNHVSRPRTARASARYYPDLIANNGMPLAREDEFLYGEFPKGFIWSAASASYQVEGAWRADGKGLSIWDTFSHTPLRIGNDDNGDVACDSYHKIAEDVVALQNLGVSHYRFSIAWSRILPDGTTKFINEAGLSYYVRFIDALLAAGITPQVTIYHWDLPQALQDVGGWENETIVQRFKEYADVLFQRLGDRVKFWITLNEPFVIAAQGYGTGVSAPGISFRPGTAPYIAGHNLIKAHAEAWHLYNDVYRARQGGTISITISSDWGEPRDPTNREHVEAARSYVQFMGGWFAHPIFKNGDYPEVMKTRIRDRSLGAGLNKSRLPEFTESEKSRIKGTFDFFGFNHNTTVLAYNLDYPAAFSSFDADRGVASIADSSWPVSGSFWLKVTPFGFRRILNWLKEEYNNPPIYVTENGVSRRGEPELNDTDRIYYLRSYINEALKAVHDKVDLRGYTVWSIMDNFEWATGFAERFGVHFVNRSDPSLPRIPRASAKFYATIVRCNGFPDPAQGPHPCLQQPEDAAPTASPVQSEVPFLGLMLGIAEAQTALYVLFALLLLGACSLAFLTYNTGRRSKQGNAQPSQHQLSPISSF
Lactase/phlorizin hydrolase (Rattus norvegicus), sequence (Q02401 868-1928 limits assumed): as above

In the case of `OC[C@H]1CNC[C@H](O)[C@H]1O`, the inhibition (in the test on Coffea; in [1]; in the test with Canavalia ensiformis; with Helix pomatia; in the test with Penicillium decumbens; with Oryza sativa) was under 50% throughout. The inhibition (in the test listed under Rattus norvegicus [4]; in test [5]; in test [6]; in the test with Prunus dulcis; in test [7]; in test [8]) was under 50% throughout. In addition, the inhibition in test [9] is under 50%. The IC50 in test [2] was found to be 211 µM; in test [3], 912 µM.

Consider `OC[C@H]1NCC[C@H](O)[C@@H]1O`, for which the inhibition (in the test on Coffea; in the test with Canavalia ensiformis; in the test with Helix pomatia; with Penicillium decumbens; in the test listed under Rattus norvegicus [4]; in test [5]) was under 50% in each case. The inhibition in [6], in test [7] and in [8] was under 50% throughout. Further, the IC50 in test [2] came to 4.3 µM; in test [3], 39 µM; in [10], 120 µM; in test [11] it was 120 µM.

`OC[C@@H]1NCC[C@H](O)[C@H]1O`: the inhibition (in the test filed under Rattus norvegicus [12]; in the test with Coffea; in test [1]; in the test with Canavalia ensiformis; with Helix pomatia; in the test on Penicillium decumbens) was under 50% each time. For the same molecule, the inhibition (with Oryza sativa; in the test filed under Rattus norvegicus [4]; in test [5]; in test [6]; in the test on Prunus dulcis; in test [7]) was under 50% throughout. In addition, the inhibition in test [8], in test [13] and in [9] was under 50% in each case.

With `OC[C@@H]1NCC[C@H](O)[C@@H]1O`, the inhibition (in the test listed under Rattus norvegicus [12]; in the test on Coffea; in [1]; in the test on Canavalia ensiformis; in the test with Helix pomatia; in the test with Penicillium decumbens) was under 50% each time. In addition, the inhibition (with Oryza sativa; in the test filed under Rattus norvegicus [4]; in [5]; in [6]; in the test on Prunus dulcis; in [7]) was under 50% each time. In addition, the inhibition in test [8], in test [13] and in [9] was under 50% each time.

For the molecule `OC[C@H]1NCC[C@H](O)[C@H]1O`, the inhibition (in the test filed under Rattus norvegicus [12]; in the test with Coffea; in [1]; in the test on Canavalia ensiformis; in the test on Helix pomatia; in the test with Penicillium decumbens) was under 50% in each case. Further, the inhibition (with Oryza sativa; in the test filed under Rattus norvegicus [4]; with Prunus dulcis; in test [7]; in test [8]; in test [13]) was under 50% throughout. Besides, the inhibition in test [9] is under 50%.

In the case of `OC[C@H]1CNC[C@H](O)[C@@H]1O`, the inhibition (in the test with Coffea; in [1]; with Canavalia ensiformis; with Helix pomatia; with Penicillium decumbens; in the test on Oryza sativa) was under 50% throughout. For the same molecule, the inhibition (in the test filed under Rattus norvegicus [4]; in [5]; in [6]; in test [8]; in test [9]) was under 50% each time. Also, the IC50 in [2] was determined as 52 µM; in [3], 334 µM; in [11], 443 µM.

In the case of `OC[C@@H]1CNC[C@@H](O)[C@H]1O`, the inhibition (in the test listed under Rattus norvegicus [12]; in the test on Coffea; in [1]; in the test on Canavalia ensiformis; in the test on Helix pomatia; in the test on Penicillium decumbens) was under 50% throughout. For the same molecule, the inhibition (with Oryza sativa; in the test filed under Rattus norvegicus [4]; in test [5]; in test [6]; with Prunus dulcis; in test [7]) was under 50% in each case. The inhibition in test [8] and in test [9] was under 50% throughout. Also, the IC50 in test [2] was determined as 469 µM.

`OC[C@@H]1NC[C@@H](O)[C@H](O)[C@H]1O`: the inhibition (in the test filed under Rattus norvegicus [12]; with Coffea; in the test on Canavalia ensiformis; in the test with Helix pomatia; in the test on Penicillium decumbens; in test [9]) was under 50% in each case. Moreover, the results for the IC50 in [14], in [10] and in test [11] were 28 µM, 4.3 µM and 980 µM, respectively.
